Rpn11 inh – inhibitors of human proteasome Rpn11. human 26S proteasome, Ub4-pepOG fluorescence polarization; 20S core pre-blocked with epoxomicin. inhibition, % at 20 µM. AID 588493. actives 0.59% (n = 360,000). O00487;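 active = inhibition at 20 µM, scaled to each plate's controls, above about 33%, limit read from the data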
Myeloid diff MLP – compounds promoting myeloid differentiation; AID 624256; actives 1% (n = 360,000); ER-HoxA9 myeloid progenitors, lysozyme-GFP differentiation, flow cytometry; calls only at 10 µM;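 active = normalized GFP-positive differentiation at or above the plate's own cutoff, the solvent-only control mean plus 3 SD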;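 also: cells exposed to compound for four days before flow analysis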
HNF4A DNA FP – change in binding of human HNF4 alpha to DNA; P41235; HNF4a-FITC DNA binding, fluorescence polarization, 1 h; activity change, % at 10 µM; actives 0.3% (n = 360,000); AID 1224865; in the data active = activity change above about 30%, passing the limit was not always enough
Target sequence (P41235 whole entry, looked up): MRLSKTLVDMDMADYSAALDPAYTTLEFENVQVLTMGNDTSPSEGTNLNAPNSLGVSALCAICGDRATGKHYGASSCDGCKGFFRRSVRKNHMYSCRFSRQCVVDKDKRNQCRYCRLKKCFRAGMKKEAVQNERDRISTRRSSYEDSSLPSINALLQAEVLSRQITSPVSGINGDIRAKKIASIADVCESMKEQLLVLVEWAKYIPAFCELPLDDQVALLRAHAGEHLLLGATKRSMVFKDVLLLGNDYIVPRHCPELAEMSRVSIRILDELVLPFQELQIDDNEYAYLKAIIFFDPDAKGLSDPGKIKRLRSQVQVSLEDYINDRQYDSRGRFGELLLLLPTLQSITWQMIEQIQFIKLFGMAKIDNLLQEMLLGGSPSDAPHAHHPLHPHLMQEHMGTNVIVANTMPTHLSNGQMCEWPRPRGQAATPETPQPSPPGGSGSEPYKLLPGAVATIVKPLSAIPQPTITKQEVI
CSN deneddyl inh – CSN deneddylation inhibition; Purified CSN, SCF-Nedd8-OG deneddylation, fluorescence polarization; inhibition, % at 12.5 µM; Q92905; actives 0.38% (n = 360,000);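 active = pattern-corrected inhibition above about 35%, with an unprinted fluorescence ratio check between 0.5 and 1.5, limit read from the data, passing the limit was not always enough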;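 also: 0% = enzyme with substrate and 100% = substrate without enzyme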
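Detection – fluorescence polarization · System – HEK293T-derived human Csn5 enzyme · Controls – substrate-only high control, full reaction low control · Timing – 90 min, room temperature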
TPT1 inh – C. albicans TPT1 enzyme inhibition; inhibition, % at 5 µM; actives 0.81% (n = 300,000); recombinant caTPT1, FP RNA substrate dephosphorylation;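 active = inhibition above the mean of all tested compounds plus 3 SD, set per screening campaign, cut at about 24% in these data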;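 also: plate controls were DMSO alone for no effect and ferristatin control at 100 nM for full effect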
* = called active by the depositor; i = inactive; . = not tested or not shown; + = active, no number. Compounds with a hit are over-represented: about 2.3% of the library has one in this group of screens.

SMILES	Rpn11 inh	Myeloid diff MLP	HNF4A DNA FP	CSN deneddyl inh	TPT1 inh
CC(=O)c1ccc(-n2nncc2-c2ccc([N+](=O)[O-])cc2)cc1	4.8	i	1.0	-0.6	1.7
O=C(NCc1ccc(F)cc1)c1cc(C2CCCCN2S(=O)(=O)c2ccc(F)cc2F)on1 (stereo unspecified)	2.7	i	-0.5	0.5	.
Fc1cccc(Cc2c(-c3ccco3)nc3ccc(Cl)cn23)c1	19.8	i	10.8	15.4	.
CC(CCc1ccccc1)NC(=O)C(Cc1ccccc1)NC(N)=O (stereo unspecified)	2.9	i	-3.9	-2.3	-6.3
CC1CCC(=C(C#N)c2nc(-c3cc4ccccc4oc3=O)cs2)CC1 (stereo unspecified)	6.6	i	-0.5	2.3	-2.0
O=C(CN1C(=O)S/C(=C\c2ccccn2)C1=O)Nc1ccccc1	8.4	i	2.9	-2.1	.
Cc1cc(C)nc(-n2nc(C)cc2NC(=O)CN2CCCC2)n1	1.9	i	-0.8	-3.3	2.8
CCn1cc(C(=O)NC(C)C23CC4CC(CC(C4)C2)C3)cn1 (stereo unspecified)	-0.5	+	0.3	-3.5	0.1
CC(C)CN(CC(C)C)C1=N/C(=C\c2ccco2)C(=O)N1c1ccccc1	21.4	.	1.1	38.5*	10.2
CN(CCCC(=O)NCc1ccco1)S(=O)(=O)c1ccccc1	-3.1	+	-1.0	-1.6	-2.6
Cc1cc(/C=C2\C(=N)N3N=C(C(C)C)SC3=NC2=O)c(C)n1Cc1ccccc1	3.6	i	-1.5	7.0	8.4
N#CC1=C(N)SC(N)=C(C#N)C1c1ccc(C(F)(F)F)cc1	.	.	.	.	20.0
Cc1cccc(CS(=O)(=O)c2nnc([C@H](Cc3ccccc3)NC(=O)OC(C)(C)C)o2)c1	10.4	i	5.0	-0.1	66.9*
O=C(Cc1ccc([N+](=O)[O-])cc1)c1ccccc1	-7.3	+	1.8	3.1	.
Cc1ccccc1C(=O)/C(C#N)=N/Nc1c(C)n(C)n(-c2ccccc2)c1=O	-13.3	i	1.7	-15.6	1.5
CCN=C1SC(C(=O)Nc2ccc(Cl)c(Cl)c2)CC(=O)N1CC (stereo unspecified)	0.9	i	-0.6	79.1*	3.1
COc1ccc(C(=O)N2CCOC2CNC(=O)C(=O)NCc2ccc3c(c2)OCO3)cc1 (stereo unspecified)	-3.1	.	0.8	-3.9	0.3
Cc1cc(C)cc(NC(=O)c2cc(S(=O)(=O)N3CCCC3)cn2C)c1	-6.5	i	52.6*	-4.7	-3.0
O=C1NC(c2ccccc2)=C(c2nc3ccccc3s2)C(c2ccc(O)cc2)N1 (stereo unspecified)	11.7	+	2.4	4.4	1.9
O=C(NCc1ccc2c(c1)OCO2)c1nnc(Cc2ccc(F)cc2)o1	-1.4	i	-4.9	-6.5	1.7
Cc1cnc2nc(-c3ccccc3)ccc2c1	1.1	i	4.1	82.7*	.
CCCNC(=O)C1(C)CCCN(Cc2cccc(C#N)c2)C1 (stereo unspecified)	-4.7	i	-2.3	2.7	.
O=C(Cc1nc2ccccc2[nH]c1=O)c1ccccc1	-75.7	+	38.3*	-3.0	.
C[C@H](NC(=O)N1CCn2c1nc1ccccc12)C(=O)NCc1ccco1	0.2	i	-0.3	-3.1	-1.6
Cc1cc(Br)ccc1SCC(=O)OCC(=O)c1c(N)n(C)c(=O)n(C)c1=O	6.1	+	2.1	0.3	-2.4
SMILES	Rpn11 inh	Myeloid diff MLP	HNF4A DNA FP	CSN deneddyl inh	TPT1 inh
Cc1ccc2c(c1)c1c3n2CCN=C3CCC1	13.9	+	4.6	4.4	2.0
CC1(C)Cc2ccccc2C2CC(O)C(=O)N21 (stereo unspecified)	3.5	+	35.4*	1.0	0.8
CCOC(=O)c1ccc(NC(=O)[C@@H]2CCC(=O)N2C2OC(=O)c3c2ccc(OC)c3OC)cc1 (stereo partly specified)	1.8	i	0.1	-2.4	.
Cc1cccc(Nc2nc(N)nc(-c3oc4ccccc4c3C)n2)c1	5.1	+	2.4	6.4	-3.5
COC(=O)CSc1cc([N+](=O)[O-])ccc1NC(=O)OC	-1.3	+	0.0	-3.0	-0.4
CC1(c2ccc3c(c2)OCCO3)NC(=O)N(CC(=O)Nc2ccccc2)C1=O (stereo unspecified)	-0.6	i	1.3	4.0	.
Clc1ccc2nc(-c3ccco3)c(Cc3ccccc3)n2c1	5.1	i	-0.2	35.9*	.
CN1/C(=C\C(=O)c2cccnc2)C(C)(C)c2ccccc21	0.7	i	-2.1	3.0	1.5
COc1cc(/C=N/NC(=O)c2ccncc2)ccc1OCC(=O)Nc1ccccc1	-8.5	i	-3.5	-3.5	15.5
COc1ccc(OC)c(C2CC(=O)Nc3c2c(=O)[nH]c2ncnn32)c1 (stereo unspecified)	0.2	i	1.8	-9.6	-1.5
O=C(CSC1=NC2(CCCCC2)N=C1c1ccccc1)Nc1ccc2c(c1)OCCO2	0.6	+	-1.7	-2.4	-1.2
C[C@H](CO)N1C[C@H](C)[C@H](CN(C)C(=O)c2ccccc2)OCc2ccccc2-c2c(n(C)c3ccccc23)C1=O	6.6	i	5.0	5.4	.
CC1(C(=O)Nc2cccc(-n3cnnn3)c2)Cc2ccccc2C(=O)O1 (stereo unspecified)	-2.2	i	4.4	100.6*	.
Cc1nonc1NC(=O)CSc1nc2c(C)cccc2cc1C#N	10.9	+	2.0	-1.7	2.1
Cc1nn(C(=O)c2c([N+](=O)[O-])cnn2C)c(C)c1Cl	1.1	i	1.2	2.8	-1.4
CC1(C(=O)NS(=O)(=O)c2ccc(Cl)cc2)CCN1C(=O)C1(c2ccc(Cl)cc2)CCC1 (stereo unspecified)	3.7	i	-0.5	1.0	.
CCc1ccc(-c2nc(SCC(=O)N(CCOC)c3c(N)n(Cc4ccccc4)c(=O)[nH]c3=O)n[nH]2)cc1	5.1	i	3.6	2.1	-4.2

Source: PubChem BioAssay
